Rows were chosen to be rich in hits. Some 4% of all compounds tested hit in one or more screens of this group.
OX1R antag-1: human HCRTR1 antagonism; CHO/OX1R cells, Fluo-8 calcium fluorescence, orexin A; inhibition, % at 5 µM; 330,000 compounds, 0.43% hits;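 active = inhibition above its plate's threshold, mean inhibition of all tested compounds on the plate plus 3 SD, cut at about 37% in these data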;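 also: 0% = orexin A challenge wells and 100% = SB-334867-A antagonist wells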
TAAR1 ag: human TAAR1 agonism | Q96RJ0 | 360,000 compounds, 0.99% hits | activation, % at 3 µM | CHO RD-HGA16 TAAR1, Fluo-8 calcium fluorescence; vehicle wells 0%, saturating PEA agonist 100% | AID 624467;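 active = activation above the mean activation of all test compounds in the run plus 3 SD, cut at about 38% in these data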
Target sequence (Q96RJ0 whole entry, looked up): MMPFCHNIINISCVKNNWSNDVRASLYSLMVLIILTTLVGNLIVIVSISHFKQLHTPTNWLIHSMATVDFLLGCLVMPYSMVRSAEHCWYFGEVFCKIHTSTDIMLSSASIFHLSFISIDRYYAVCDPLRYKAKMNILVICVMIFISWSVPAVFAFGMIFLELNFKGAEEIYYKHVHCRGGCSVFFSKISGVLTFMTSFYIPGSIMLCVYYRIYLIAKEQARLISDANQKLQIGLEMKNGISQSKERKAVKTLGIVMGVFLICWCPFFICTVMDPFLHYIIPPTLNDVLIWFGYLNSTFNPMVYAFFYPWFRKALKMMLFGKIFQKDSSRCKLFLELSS
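Test system: RD-HGA16 (CHO) cells co-expressing Gα16 and hTAAR1 / Benchmarks: DMSO vehicle as 0%, PEA at EC100 as 100% / Repeats: no replicates (n 1) / Measure: % activation from peak over basal fluorescence ratio, DMSO-to-PEA scaled / Timing: 17-24 h plating, Fluo-8 75 min 37 °C, 30 min RT / Technique: kinetic Fluo-8 calcium fluorescence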
TAAR1 antag: antagonists of human TAAR1 | Q96RJ0 | CHO RD-HGA16 TAAR1, Fluo-8 calcium fluorescence, antagonist | inhibition, % at 3 µM | 360,000 compounds, 1.5% hits | AID 624466;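 active = inhibition above a per-plate cutoff, the mean inhibition of test compounds on that plate plus 3 SD, cut at about 49% in these data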;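 also: 0% = DMSO plus EC80 beta-PEA response and 100% = DMSO alone without agonist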
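Material: RD-HGA16 CHO cells with stable hTAAR1 and Gα16; Dosing: single nominal final test compound concentration of 3 µM; Schedule: seeding 17-24 h prior, 75-min 37 °C, 30-min RT dye loading; Detection: kinetic Fluo-8 calcium fluorescence measurement; Measure: % inhibition from peak post-agonist over basal fluorescence ratio; Benchmarks: vehicle and agonist controls.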
CHO parental Ca: counter-screen for OX1R antagonists: effect in parental CHO cells; parental CHO-K1, ATP-induced calcium, Fluo-8 fluorescence; inhibition, % at 5.6 µM; 330,000 compounds, 0.63% hits; AID 463079;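 active = inhibition above that plate's mean sample inhibition plus 3 SD, cut at about 26% in these data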;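 also: 0% = ATP-challenged DMSO wells and 100% = DMSO wells without ATP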
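Measured by: calcium-sensitive Fluo-8 fluorescence / Test system: CHO parental line / Controls: ATP-challenged DMSO wells low, unchallenged DMSO wells high / Measure: % inhibition / Compound: single nominal dose of 5.6 µM per compound / Replicates: single well per compound, no replicates / Reagent: ATP as calcium-mobilizing challenge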
OX1R antag-2: antagonists of human orexin 1 receptor (OX1R) | O43613 | OX1R-expressing cells, FRET antagonist read-out | inhibition, % at 6.6 µM | 330,000 compounds, 1.8% hits | AID 485270; in the data active = inhibition mostly above about 38%, no sharp cut-off; inactive = mostly below about 40%;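 also: 0% = agonist challenge alone and 100% = reference antagonist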
* = called active by the depositor; . = no result given.

SMILES | OX1R antag-1 | TAAR1 ag | TAAR1 antag | CHO parental Ca | OX1R antag-2
Cc1ccc(C(=O)NCC(=O)N2CCCN(C)CC2)cc1C | -4 | 3 | -1 | 4 | -1
CNC(=O)COC(=O)c1ccc2c(c1)S(=O)(=O)c1ccccc1C2=O | -8 | -2 | 17 | -12 | 74*
CC(=O)c1cc2c(cc1NS(=O)(=O)c1ccccc1F)OCO2 | -3 | 3 | -2 | -18 | 6
Cc1ccc(S(=O)(=O)Oc2ccccc2N2C(=O)C3C4CCC(C4)C3C2=O)cc1 (stereo not given) | -24 | 0 | -8 | -23 | 17
NNC(=O)CNC(c1ccccc1)c1cc(Br)ccc1NC(=O)c1ccccc1Br (stereo not given) | -42 | 2 | 53* | -20 | 20
O=C(COC(=O)CNC(=O)c1ccccc1F)NC1CC1 | 4 | 3 | -6 | -4 | 4
CCCOc1ccc(C(=O)NNC(=S)NC(C)=O)cc1 | -10 | 13 | -14 | -2 | 15
C=CCN(c1ccccc1OC)S(=O)(=O)c1cccc(C(=O)OCC(=O)c2c(N)n(C)c(=O)n(C)c2=O)c1 | . | 9 | 52* | . | .
C[C@H](CO)N1C[C@H](C)[C@@H](CN(C)C(=O)Nc2ccc(C(F)(F)F)cc2)Oc2c(NC(=O)Nc3ccc(C(F)(F)F)cc3)cccc2C1=O | 24 | 10 | 58* | 41* | 9
CCCCNS(=O)(=O)CCNCCc1ccccc1 | -1 | 32 | -7 | -9 | 2
O=C(CCN1C(=O)C2C3C=CC(C3)C2C1=O)N1CCN(c2ccccn2)CC1 (stereo not given) | 5 | 11 | 1 | -11 | 16
CC(=O)NCCOc1cccc2ccccc12 | -4 | 4 | -3 | -2 | 3
Cc1cccc(OCc2nc(C#N)c(N3CC(C)CC(C)C3)o2)c1 (stereo not given) | -39 | 4 | 25 | 38* | 8
COc1ccc(-c2nc(CSCC(=O)NCc3ccc4c(c3)OCO4)c(C)o2)cc1OC | -17 | -2 | -17 | -14 | 35
O=C(COc1cccc2ccccc12)Nc1cc(Cl)ccc1C(=O)O | 13 | -2 | -29 | 1 | 67*
O=c1nccc(N/N=C/c2cccc(O)c2)[nH]1 | -10 | 40* | -14 | 0 | 1
CCCCOc1ccc(S(=O)(=O)Nc2cccnc2)cc1 | 7 | 14 | 12 | 39* | 15
CCOc1ccc(-c2c(C(=O)N/N=C/c3ccncc3)nnn2-c2nonc2N)cc1 | -1 | 13 | -29 | -18 | 6
CCN(CC)C(=O)C(Oc1ccc(S(=O)(=O)N2CCCC2)cc1[N+](=O)[O-])c1ccccc1 (stereo not given) | 6 | -1 | -8 | 0 | 63*
Cc1ccc(NC(=O)c2ccc(-n3cccn3)c([N+](=O)[O-])c2)cc1 | -15 | 12 | 21 | 4 | 17
O=C(Nc1nc2ccccc2s1)c1ccc2sc([C@H]3C[C@H](O)[C@@H](CO)O3)nc2c1 | . | 10 | 50* | . | .
O=C(c1cn(-c2ccccc2)nc1-c1cccs1)N1CCN(c2ccccn2)CC1 | -21 | 11 | 49* | -20 | 9
CN1CCN(S(=O)(=O)c2cccc3nsnc23)CC1 | 2 | 17 | -9 | 7 | 40*
COc1cccc(NC(=O)Nc2ccc(C)c(Cl)c2)c1 | 38* | 15 | 22 | 90* | 50
O=C(NCCc1ccccc1)C1(c2ccccc2)CCCC1 | -15 | 23 | -5 | -25 | 9
SMILES | OX1R antag-1 | TAAR1 ag | TAAR1 antag | CHO parental Ca | OX1R antag-2
O=C(O)CCC(=O)Nc1cccc(-c2nnc(-c3ccccc3)o2)c1 | -19 | 5 | -13 | -2 | -7
CC(C)(C)C(=O)c1sc2nc(-c3cccs3)cc(C(F)(F)F)c2c1N | -4 | 11 | 27 | -4 | 7
CC(C)(NC(=O)c1ccccc1)c1nc2ccccc2s1 | -18 | 20 | -6 | 3 | 33
C=CCN1C=CC(=O)[C@@H](OC(=O)Nc2ccc(Br)cc2)[C@H]1c1ccccc1Br | . | 4 | 0 | . | .
N#Cc1cc([N+](=O)[O-])ccc1N1CCN(c2ccccc2O)CC1 | -12 | 17 | 52* | 32* | 23
O=[N+]([O-])c1ccccc1CCc1ccccc1[N+](=O)[O-] | . | 34 | 50* | . | .
CCCCc1nc(NCCO)c(C#N)c2c1CCCC2 | -40 | 3 | -27 | 50* | 15
COC(=O)C1=CN(c2ccc3c(c2)OCO3)C(N)=C(C#N)C1c1cccc(F)c1 (stereo not given) | . | 2 | 1 | . | .
O=C(CCNC(=O)C1CCN(S(=O)(=O)c2ccc(F)cc2)CC1)NCc1cccc(Cl)c1 | -10 | 3 | -39 | -13 | 20
Cc1nnsc1C(=O)NC1CCCc2c1cnn2-c1ccc(F)cc1F (stereo not given) | -1 | 3 | -2 | 21 | 25
CCCn1c(=N)c(C#N)cc2c(=O)n3ccccc3nc21 | 9 | 9 | -12 | -2 | 47*
O=C(N/N=C/c1cc([N+](=O)[O-])ccc1O)c1cccc2cc[nH]c12 | 49* | 1 | 17 | 57* | 34
CN1c2ccccc2C(C)(C)C12C=Nc1c(ccc3ccccc13)O2 (stereo not given) | -15 | 40* | 43 | -24 | 58
Cc1cccc(N2CCN(C(=O)C3CCN(S(=O)(=O)c4cccc5nsnc45)CC3)CC2C)c1 (stereo not given) | -14 | 21 | 60* | -1 | 38
O=C(c1ccc(N2CCN(C(=O)c3ccc(F)cc3F)CC2)cc1)c1cccc(F)c1 | 20 | 4 | 63* | 29 | 30
CC(=O)c1cccc(NC(=O)C2Cc3c(-c4ccco4)ccnc3O2)c1 (stereo not given) | . | 12 | 15 | . | .
Cc1ccccc1NC(=S)N(Cc1ccccc1)Cc1cccnc1 | -60 | 5 | -20 | -26 | 11
O=C(Nc1ccncc1)C1CCN(S(=O)(=O)c2ccc(Cl)c(C(F)(F)F)c2)CC1 | -17 | 48* | 3 | -15 | 3
Cc1ccc2nc(C)cc(C(=O)N3CCCC(N4CCN(c5ccccc5C)CC4)C3)c2c1 (stereo not given) | -39 | 2 | -16 | -18 | 5
Nc1c(C(=O)Nc2nccs2)sc2nc(-c3cccs3)cc(C(F)(F)F)c12 | 47* | 30 | 31 | 42* | 49
CCSc1nnc(NC(=O)NC(CC)(C(F)(F)F)C(F)(F)F)s1 | 66* | 8 | 6 | 79* | 47
C[C@@H](C(=O)NCc1ccccc1)[C@H]1C[C@]1(C)[C@H](NC(=O)OCc1ccccc1)c1ccccc1 | -27 | 13 | 62* | -1 | 17
O=C1c2ccccc2-c2ccc(C(=O)N3CCOCC3)cc21 | -21 | 0 | -8 | 4 | 60*
